Source: ChEMBL document CHEMBL1142136, “Contribution of target gene mutations and efflux to decreased susceptibility of Salmonella enterica serovar typhimurium to fluoroquinolones and other antimicrobials” (2007)
≈ marks a conversion by molar mass, not a printed value.

Legend:
Format in all cases: functional, Salmonella enterica subsp. enterica serovar Typhimurium
[1] = test system: Salmonella typhimurium; experiment: Antimicrobial activity against Salmonella enterica serovar Typhimurium CHS14 gyrA+ with GyrA D87G mutation
Procedure, shortened: (§1)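 MICs measured by broth microdilution on the Sensititre automated system and interpreted by CLSI broth microdilution standards. Ciprofloxacin was also tested by agar dilution, widening the range to 0.0075–128 μg/ml. Quality control strains were E. coli ATCC 25922 and 35218, E. faecalis ATCC 29212, S. aureus ATCC 29213 and P. aeruginosa ATCC 27853.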

[2] = test system: Salmonella typhimurium; experiment: Antimicrobial activity against Salmonella enterica serovar Typhimurium CHS38 with GyrA D87G mutation; procedure, shortened: as §1
[3] = test system: Salmonella typhimurium; experiment: Antimicrobial activity against Salmonella enterica serovar Typhimurium CHS38 acrAB::Kan with GyrA D87G mutation; procedure, shortened: as §1
[4] = test system: Salmonella typhimurium; experiment: Antimicrobial activity against Salmonella enterica serovar Typhimurium CHS18 with GyrA S38F mutation; procedure, shortened: as §1
[5] = test system: Salmonella typhimurium; experiment: Antimicrobial activity against Salmonella enterica serovar Typhimurium CS3 with GyrA S83F, D87N, ParC S80I mutation; procedure, shortened: as §1
[6] = test system: Salmonella typhimurium; experiment: Antimicrobial activity against Salmonella enterica serovar Typhimurium S21; procedure, shortened: as §1
[7] = test system: Salmonella typhimurium; experiment: Antimicrobial activity against Salmonella enterica serovar Typhimurium CS3 acrAB::Kan with GyrA S83F, D87N, ParC S80I mutation; procedure, shortened: as §1
[8] = test system: Salmonella typhimurium; experiment: Antimicrobial activity against Salmonella enterica serovar Typhimurium CHS18 gyrA+ with GyrA S38F mutation; procedure, shortened: as §1
[9] = test system: Salmonella typhimurium; experiment: Antimicrobial activity against Salmonella enterica serovar Typhimurium S21 tolC::Kan
Procedure, shortened: (§2)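 MICs by automated broth microdilution panels, interpreted to CLSI broth microdilution standards. Ciprofloxacin additionally tested by agar dilution across 0.0075 to 128 μg/ml. Quality control strains: E. coli ATCC 25922 and 35218, Enterococcus faecalis ATCC 29212, S. aureus ATCC 29213, P. aeruginosa ATCC 27853. Test strains are kanamycin-marked deletion mutants of ground-beef isolate S21.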

[10] = test system: Salmonella typhimurium; experiment: Antimicrobial activity against Salmonella enterica serovar Typhimurium CHS14 tolC::Kan with GyrA D87G mutant; procedure, shortened: as §1
[11] = test system: Salmonella typhimurium; experiment: Antimicrobial activity against Salmonella enterica serovar Typhimurium CHS14 acrAB::Kan with GyrA D87G mutation; procedure, shortened: as §1
[12] = test system: Salmonella typhimurium; experiment: Antimicrobial activity against Salmonella enterica serovar Typhimurium CS1 gyrA+ with GyrA S83F, D87N, ParC S80I mutation; procedure, shortened: as §1
[13] = test system: Salmonella typhimurium; experiment: Antimicrobial activity against Salmonella enterica serovar Typhimurium CS9 gyrA+ with GyrA S83F, D87N, ParC S80I mutation; procedure, shortened: as §1
[14] = test system: Salmonella typhimurium; experiment: Antimicrobial activity against Salmonella enterica serovar Typhimurium CS9 acrAB::Kan with GyrA S83F, D87N, ParC S80I mutation; procedure, shortened: as §1
[15] = test system: Salmonella typhimurium; experiment: Antimicrobial activity against Salmonella enterica serovar Typhimurium S21-1 gyrA+; procedure, shortened: as §1
[16] = test system: Salmonella typhimurium; experiment: Antimicrobial activity against Salmonella enterica serovar Typhimurium CS3 tolC::Kan with GyrA S83F, D87N, parC S80I mutation; procedure, shortened: as §1
[17] = test system: Salmonella typhimurium; experiment: Antimicrobial activity against Salmonella enterica serovar Typhimurium CS1 tolC::Kan with GyrA S83F, D87N, ParC S80I mutation; procedure, shortened: as §1
[18] = test system: Salmonella typhimurium; experiment: Antimicrobial activity against Salmonella enterica serovar Typhimurium CS9 with GyrA S83F, D87N, ParC S80I mutation; procedure, shortened: as §1
[19] = test system: Salmonella typhimurium; experiment: Antimicrobial activity against Salmonella enterica serovar Typhimurium CHS18 acrAB::Kan with GyrA S38F mutation; procedure, shortened: as §1
[20] = test system: Salmonella typhimurium; experiment: Antimicrobial activity against Salmonella enterica serovar Typhimurium S21 gyrA+; procedure, shortened: as §1
[21] = test system: Salmonella typhimurium; experiment: Antimicrobial activity against Salmonella enterica serovar Typhimurium CS3 gyrA+ with GyrA S83F, D87N, ParC S80I mutation; procedure, shortened: as §1
[22] = test system: Salmonella typhimurium; experiment: Antimicrobial activity against Salmonella enterica serovar Typhimurium CHS18 tolC::Kan with GyrA S38F mutation; procedure, shortened: as §1
[23] = test system: Salmonella typhimurium; experiment: Antimicrobial activity against Salmonella enterica serovar Typhimurium CS1 acrAB::Kan with GyrA S83F, D87N, ParC S80I mutation; procedure, shortened: as §1
[24] = test system: Salmonella typhimurium; experiment: Antimicrobial activity against Salmonella enterica serovar Typhimurium CS1 with GyrA S83F, D87N, ParC S80I mutation; procedure, shortened: as §1
[25] = test system: Salmonella typhimurium; experiment: Antimicrobial activity against Salmonella enterica serovar Typhimurium CHS38 gyrA+ with GyrA D87G mutation; procedure, shortened: as §1
[26] = test system: Salmonella typhimurium; experiment: Antimicrobial activity against Salmonella enterica serovar Typhimurium CHS14 with GyrA D87G mutation; procedure, shortened: as §1
[27] = test system: Salmonella typhimurium; experiment: Antimicrobial activity against Salmonella enterica serovar Typhimurium CHS38 tolC::Kan with GyrA D87G mutation; procedure, shortened: as §1
[28] = test system: Salmonella typhimurium; experiment: Antimicrobial activity against Salmonella enterica serovar Typhimurium CS9 tolC::Kan with GyrA S83F, D87N, ParC S80I mutation; procedure, shortened: as §1
[29] = test system: Salmonella typhimurium; experiment: Antimicrobial activity against Salmonella enterica serovar Typhimurium S21 acrAB::Kan; procedure, shortened: as §2
[30] = test system: Salmonella typhimurium; experiment: Antimicrobial activity against Salmonella enterica serovar Typhimurium S21-2 with GyrA S83F, ParC S80I mutation; procedure, shortened: as §1
[31] = test system: Salmonella typhimurium; experiment: Antimicrobial activity against Salmonella enterica serovar Typhimurium S21-3 gyrA+ with ParC S80I mutation; procedure, shortened: as §1
[32] = test system: Salmonella typhimurium; experiment: Antimicrobial activity against Salmonella enterica serovar Typhimurium S21-3 with GyrA S83F, ParC S80I mutation; procedure, shortened: as §1
[33] = test system: Salmonella typhimurium; experiment: Antimicrobial activity against Salmonella enterica serovar Typhimurium S21-2 gyrA+ with ParC S80I mutation; procedure, shortened: as §1
[34] = test system: Salmonella typhimurium; experiment: Antimicrobial activity against Salmonella enterica serovar Typhimurium S21-4 with GyrA S83F, ParC S80I mutation; procedure, shortened: as §1
[35] = test system: Salmonella typhimurium; experiment: Antimicrobial activity against Salmonella enterica serovar Typhimurium S21-4 gyrA+ with ParC S80I mutation; procedure, shortened: as §1
[36] = test system: Salmonella typhimurium; experiment: Antimicrobial activity against Salmonella enterica serovar Typhimurium S21-1 GyrA S83F mutant; procedure, shortened: as §1

Compound	MIC [1] [µg/mL]	MIC [2] [µg/mL]	MIC [3] [µg/mL]	MIC [4] [µg/mL]	MIC [5] [µg/mL]	MIC [6] [µg/mL]	MIC [7] [µg/mL]	MIC [8] [µg/mL]	MIC [9] [µg/mL]	MIC [10] [µg/mL]	MIC [11] [µg/mL]	MIC [12] [µg/mL]	MIC [13] [µg/mL]	MIC [14] [µg/mL]	MIC [15] [µg/mL]	MIC [16] [µg/mL]	MIC [17] [µg/mL]	MIC [18] [µg/mL]	MIC [19] [µg/mL]	MIC [20] [µg/mL]	also measured
CC1(C)S[C@@H]2[C@H](NC(=O)[C@H](N)c3ccccc3)C(=O)N2[C@H]1C(=O)O [AMPICILLIN]	< 1	> 32	> 32	2 (≈ 5.72 µM)	> 32	2 (≈ 5.72 µM)	> 32	2 (≈ 5.72 µM)	< 1	< 1	< 1	> 32	> 32	> 32	> 32	> 32	> 32	> 32	1 (≈ 2.86 µM)	2 (≈ 5.72 µM)	MIC [21]: > 32 µg/mL; MIC [22]: 1 µg/mL (≈ 2.86 µM); MIC [23]: > 32 µg/mL; MIC [24]: > 32 µg/mL; MIC [25]: > 32 µg/mL; MIC [26]: < 1 µg/mL; MIC [27]: > 32 µg/mL; MIC [28]: > 32 µg/mL; MIC [29]: < 1 µg/mL
CO/N=C(\C(=O)N[C@@H]1C(=O)N2C(C(=O)O)=C(CSC(=O)c3ccco3)CS[C@H]12)c1csc(N)n1 [CEFTIOFUR]	1 (≈ 1.91 µM)	0.5 (≈ 0.955 µM)	0.12 (≈ 0.229 µM)	1 (≈ 1.91 µM)	1 (≈ 1.91 µM)	0.5 (≈ 0.955 µM)	0.5 (≈ 0.955 µM)	1 (≈ 1.91 µM)	< 0.12	< 0.12	< 0.12	1 (≈ 1.91 µM)	1 (≈ 1.91 µM)	0.5 (≈ 0.955 µM)	0.5 (≈ 0.955 µM)	0.5 (≈ 0.955 µM)	0.5 (≈ 0.955 µM)	1 (≈ 1.91 µM)	0.12 (≈ 0.229 µM)	0.5 (≈ 0.955 µM)	MIC [30]: 4 µg/mL (≈ 7.64 µM); MIC [31]: 4 µg/mL (≈ 7.64 µM); MIC [32]: 4 µg/mL (≈ 7.64 µM); MIC [33]: 4 µg/mL (≈ 7.64 µM); MIC [21]: 1 µg/mL (≈ 1.91 µM); MIC [34]: 4 µg/mL (≈ 7.64 µM); MIC [22]: 0.12 µg/mL (≈ 0.229 µM); MIC [35]: 4 µg/mL (≈ 7.64 µM); MIC [23]: 0.5 µg/mL (≈ 0.955 µM); MIC [24]: 1 µg/mL (≈ 1.91 µM); MIC [25]: 0.5 µg/mL (≈ 0.955 µM); MIC [36]: 0.5 µg/mL (≈ 0.955 µM); MIC [26]: 1 µg/mL (≈ 1.91 µM); MIC [27]: 0.12 µg/mL (≈ 0.229 µM); MIC [28]: 0.5 µg/mL (≈ 0.955 µM); MIC [29]: < 0.12 µg/mL
